OXTR ag: human OXTR agonists, primary screen, fluorescence, CHO-OTR cells, Fluo-8 calcium | Oxytocin receptor (Homo sapiens), P30559 | Fluo-8 calcium fluorescence; normalized: DMSO 0%, oxytocin 100% | activation, % at 3 µM | actives 0.32% (n = 320,000) | AID 2435, 2010;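 active means activation above the mean of all tested compounds plus 3 SD, cutoff set per screening run, cut at about 20% in these data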;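 further: peak over basal fluorescence ratio from a 100 s FLIPR kinetic read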
TAAR1 agonist: human TAAR1 agonists, primary screen, Fluo-8 calcium fluorescence, CHO RD-HGA16 cells; Trace amine-associated receptor 1 (Homo sapiens), Q96RJ0; vehicle wells 0%, saturating PEA agonist 100%; activation, % at 3 µM; actives 0.99% (n = 360,000);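 active means activation above the mean activation of all test compounds in the run plus 3 SD, cut at about 38% in these data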
Target sequence (Q96RJ0 whole entry, looked up): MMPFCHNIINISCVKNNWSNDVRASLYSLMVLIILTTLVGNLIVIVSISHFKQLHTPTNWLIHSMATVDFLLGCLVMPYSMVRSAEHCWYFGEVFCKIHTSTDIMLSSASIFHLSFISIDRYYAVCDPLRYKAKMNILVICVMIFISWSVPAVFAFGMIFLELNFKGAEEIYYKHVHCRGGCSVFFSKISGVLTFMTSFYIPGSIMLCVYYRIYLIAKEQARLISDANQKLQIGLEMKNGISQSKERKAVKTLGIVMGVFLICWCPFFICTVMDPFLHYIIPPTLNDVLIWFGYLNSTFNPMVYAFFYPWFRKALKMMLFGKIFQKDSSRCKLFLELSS
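System: CHO-derived RD-HGA16 cells with stable Gα16 and human TAAR1 / Times: 17-24 h plating, Fluo-8 75 min 37 °C, 30 min RT / Technique: calcium-sensitive Fluo-8 signal, excitation 470-495, emission 515-575 nm / Measure: % activation relative to PEA EC100 response / Benchmarks: DMSO and PEA EC100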
V1R ag counter: agonists of human V1a receptor, primary screen, counter-screen for OXTR agonist project, fluorescence, CHO-V1R cells; Fluo-8 calcium fluorescence, agonist mode; 0% DMSO, 100% 3 nM vasopressin; activation, % at 3 µM; Vasopressin V1a receptor (Homo sapiens), P37288; AID 2797, 2010; actives 0.25% (n = 320,000);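 active means activation above the mean activation of all tested compounds plus 3 SD, per screening run, cut at about 20% in these data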;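 further: signal is peak over basal fluorescence ratio across a 100 second FLIPR read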
Target sequence (P37288 whole entry, looked up): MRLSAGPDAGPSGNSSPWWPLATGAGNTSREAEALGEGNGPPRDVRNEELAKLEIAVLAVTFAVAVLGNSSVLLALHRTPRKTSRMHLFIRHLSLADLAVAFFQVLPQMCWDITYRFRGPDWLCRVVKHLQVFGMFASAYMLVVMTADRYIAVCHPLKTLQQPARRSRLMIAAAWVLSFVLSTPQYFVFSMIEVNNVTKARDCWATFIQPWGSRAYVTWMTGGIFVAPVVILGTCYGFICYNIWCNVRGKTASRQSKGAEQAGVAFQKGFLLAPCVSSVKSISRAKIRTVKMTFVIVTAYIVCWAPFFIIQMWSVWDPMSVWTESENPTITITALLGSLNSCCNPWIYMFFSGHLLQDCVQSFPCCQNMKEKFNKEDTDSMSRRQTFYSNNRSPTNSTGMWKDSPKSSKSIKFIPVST
OXTR potentiator: human OXTR potentiators, primary screen, fluorescence, CHO-OTR cells, Fluo-8 calcium; Fluo-8 calcium fluorescence, potentiator mode; 0% = oxytocin EC15, 100% = EC100; activation, % at 3 µM; actives 0.061% (n = 320,000);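 active means activation above that plate's cutoff, the mean activation of tested compounds plus 3 SD, cut at about 6.6% in these data, passing the limit was not always enough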;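 further: 100% uses oxytocin at 75 nM as the full agonist control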
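Material: CHO-OTR cells, human receptor; compound dosing: single dose, 3.0 µM nominal final compound concentration; schedule: 6 min compound pre-incubation at room temperature, 100 s kinetic read; measured by: kinetic Fluo-8 calcium fluorescence; read-out basis: % activation vs EC15 and EC100 oxytocin; controls: EC15 oxytocin alone as 0%, 75 nM oxytocin as 100%; replicates: singlicate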
TAAR1 antag: human TAAR1 antagonists, primary screen, Fluo-8 calcium fluorescence, CHO RD-HGA16 cells. Trace amine-associated receptor 1 (Homo sapiens), Q96RJ0. AID 624466, 2012. actives 1.5% (n = 360,000). antagonist. inhibition, % at 3 µM;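 active means inhibition above a per-plate cutoff, the mean inhibition of test compounds on that plate plus 3 SD, cut at about 49% in these data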;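 further: 0% = DMSO plus EC80 beta-PEA response and 100% = DMSO alone without agonist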
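Material: RD-HGA16 CHO cells with stable hTAAR1 and Gα16; Dosing: single nominal final test compound concentration of 3 µM; Schedule: seeding 17-24 h prior, 75-min 37 °C, 30-min RT dye loading; Detection: kinetic Fluo-8 calcium fluorescence measurement; Measure: % inhibition from peak post-agonist over basal fluorescence ratio; Benchmarks: vehicle and agonist controls.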
TAAR1 ag confirm: human TAAR1 agonists, retest of hits, confirmation, Fluo-8 calcium fluorescence, CHO RD-HGA16 cells | actives 82% (n = 2,400) | shares compounds with TAAR1 agonist | scaled: DMSO 0%, maximal phenethylamine 100% | activation, % at 3 µM;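 active means activation above a cutoff set at the run's mean compound activation plus 3 SD, cut at about 39% in these data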
Ga16 nonsel ag: nonselective calcium mobilization agonists, CHO-Ga16 cells, counter-screen for hTAAR1 agonist project, cell-based, fluorescence, CHO-Ga16 parental line; actives 50% (n = 2,400); AID 651787, 2012; Fluo-8 calcium fluorescence; normalized to maximal ATP response, DMSO zero; shares compounds with TAAR1 agonist; activation, % at 3 µM;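 active means activation above the run cutoff, the mean activation over all tested wells plus 3 SD, cut at about 12% in these data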;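 further: 0% = DMSO wells and 100% = maximal ATP response on the peak over basal ratio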
TAAR1 desensitize: TAAR1 desensitization by agonist hits, confirmation, counter-screen for TAAR1 agonist project, cell-based, fluorescence, tachyphylaxis; inhibition, % at 3 µM; CHO RD-HGA16 hTAAR1, Fluo-8 calcium, beta-PEA response inhibition; actives 46% (n = 2,400); shares compounds with TAAR1 agonist;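 active means inhibition above the run cutoff, the mean inhibition of all test compounds plus 3 SD, cut at about 49% in these data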;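 further: beta-PEA stimulus applied at its EC80; loss of beta-PEA calcium signal after compound pretreatment read as receptor desensitization; 0% = DMSO with beta-PEA at EC80 and 100% = DMSO alone without agonist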
Ga16 nonsel ant: inhibition of ATP-evoked calcium response in CHO-Ga16 cells, counter-screen for TAAR1 agonist project, cell-based, fluorescence; shares compounds with TAAR1 agonist; CHO-Ga16 ATP-induced calcium, Fluo-8 fluorescence; inhibition, % at 3 µM; actives 39% (n = 2,400); AID 651952, 2012;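 active means inhibition above the plate's mean compound inhibition plus 3 SD, computed per plate, cut at about 22% in these data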;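 further: 0% = EC80 ATP with DMSO and 100% = DMSO wells without ATP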
The depositor's hits bear a star; / = no result given; ! = a repeat was not active. In the library only some 2.3% were active in any assay of this set; here they are far more common.

SMILES	OXTR ag	TAAR1 agonist	V1R ag counter	OXTR potentiator	TAAR1 antag	TAAR1 ag confirm	Ga16 nonsel ag	TAAR1 desensitize	Ga16 nonsel ant
C=CCC[C@H](Cc1ccc(F)cc1)C(=O)OC[C@H](Cc1c[nH]c2ccccc12)NC(=O)[C@@H](CC=C)CC(=O)NCCO	5.7	64.6*	7.4	-9.8	74.5*	37.4	25.0*	68.8*	52.8*
COc1ccc(CN2C(=O)C(CC(=O)NCCc3ccccn3)CC(C(=O)N(C)C)=C2C)cc1 (centres undefined)	/	46.4*	/	/	-5.6	61.8*	-0.5	11.7	4.5
CC1CCN(c2ccc3c(c2)S(=O)(=O)c2cccc(C(=O)NCc4cccc(F)c4)c2C3=O)CC1	49.8*	67.1*	37.8*	-9.8	91.4*	25.9	35.7*	59.8*	62.5*
COC(=O)Cc1nnn2c1[C@H](C)[C@H](c1ccccc1Br)OC[C@@H]2c1ccccc1	/	3.2	/	/	-2.8	/	/	/	/
CN1C(=O)C2CN(CCc3ccccc3)CNC2N(C)C1=O (centres undefined)	0.5	/	-0.4	-2.8	/	/	0.3	/	-2.7
CCOC(=O)c1sc(Nc2nc(OC)cc(OC)n2)nc1C	-1.9	-1.2	-1.1	-8.2	-3.4	/	/	/	/
CCCCOc1ccc(C(=O)Nc2ccc(N3CCN(C)CC3)cc2)cc1	1.6	47.9*	1.0	-8.9	23.4	68.0*	2.8	68.2*	17.8
CCN(CC)CCCNC(=O)c1cc(-c2ccccc2)c(N2CCCCC2)s1	4.6	53.2*	1.1	-2.9	7.9	55.2*	34.0*	40.4	17.5
COc1cc(C2Nc3ccccc3NC3=C2C(=O)CC(C)(C)C3)cc(OC)c1OC(C)=O (centres undefined)	0.5	1.8	0.9	-3.8	-9.5	/	/	/	/
Cc1cccn2c(CNCC3OCCc4ccccc43)c(C(=O)N3CCCCC3)nc12 (centres undefined)	-0.9	69.2*	0.0	-3.8	44.8	74.3*	5.7	60.8*	18.5
O=C1/C(=C\c2ccccc2)CN(C(=O)CCN2CCCCC2)C/C1=C/c1ccccc1	/	22.6	/	/	6.1	/	/	/	/
O=c1cc(Nc2ccc3c(c2)OCO3)[nH]c(=O)n1-c1ccc(Br)cc1	0.5	48.0*	0.1	-2.6	-7.1	76.0*	5.9	24.5	7.4
CCOC(=O)C1=C(N)n2c(s/c(=C/c3ccco3)c2=O)=C(C(=O)OC)C1c1ccco1 (centres undefined)	14.2	68.5*	11.3	-4.3	32.6	72.5*	29.6*	51.4*	39.7*
CC(=O)c1ccc2c(c1)CCN2	/	-0.4	/	/	-4.8	/	/	/	/
CCOc1cc(/C=N/NC(N)=O)cc(Br)c1OCC(=O)Nc1ccccc1C	0.4	33.3	0.8	0.0	47.0	/	/	/	/
O=C(NCc1cccs1)C1CC(c2ccc(Cl)c(Cl)c2)=NO1 (centres undefined)	4.6	4.6	6.9	-21.4	11.3	/	/	/	/
CCOC(=O)c1sc2nc(CSc3ccccc3)nc(N3CCC(C(N)=O)CC3)c2c1C	0.0	22.3	1.1	-8.4	38.5	/	/	/	/
CCCCCOc1ccc(CSC(=N)N)cc1[N+](=O)[O-]	10.5	59.2*	5.5	-6.0	27.7	104.4*	58.5*	69.3*	29.3*
CCOc1ccc(NCC(=O)c2ccc(C)cc2)cc1	0.6	0.1	-0.6	-6.0	12.1	/	/	/	/
CCn1c(CSc2nc(C)cc(C)n2)nnc1SCC(=O)Nc1nc(-c2ccccc2)cs1	8.4	58.9*	5.8	-15.8	45.3	65.1*	32.3*	44.3	32.5*
CCOC(=O)C1CCCN(C(=S)Nc2ccc(C)cc2C)C1 (centres undefined)	-1.1	69.0*	-0.6	1.6	60.3*	34.0	-0.6	31.2	8.8
COc1cccc(-c2cc(C(=O)Nc3cnn(Cc4ccccc4C)c3)no2)c1	0.8	4.2	2.7	-4.8	39.6	/	/	/	/
O=C1NC(c2ccccc2)(c2ccccc2)C(=O)N1CNc1ccccn1	/	0.3	/	/	-9.4	/	/	/	/
Cc1ccc(-c2cc(C(=O)NC3CCCC3)no2)cc1	0.1	50.9*	3.4	-4.5	12.8	10.1	6.0	6.9	12.9
Cc1cc(OC(C)C(=O)NNC(=O)Nc2ccc(F)cc2F)cc(C)c1Cl (centres undefined)	-0.4	1.5	0.7	-6.8	-21.2	/	/	/	/
SMILES	OXTR ag	TAAR1 agonist	V1R ag counter	OXTR potentiator	TAAR1 antag	TAAR1 ag confirm	Ga16 nonsel ag	TAAR1 desensitize	Ga16 nonsel ant
COc1ccc(/C=C/C(=O)Nc2ccccc2C(F)(F)F)cc1	-2.5	47.8*	-1.5	1.1	28.9	16.3	9.5	19.3	16.2
CCc1cc2c(NCCC(=O)O)nc(C)nc2s1	-0.4	48.6*	0.1	-14.3	-7.1	103.7*	46.6*	12.6	-1.9
S=C(Nc1ccc(Cl)c(Cl)c1)NC1CCN(Cc2ccccc2)CC1	42.1*	112.4*	38.8*	-32.5	74.4*	98.3*	56.6*	89.3*	67.3*
CCCOC(=O)Cn1c(=O)c2cc3c(=O)n(CC(=O)OCCC)c(=O)c3cc2c1=O	/	52.8*	/	/	11.6	5.7	2.9	-4.8	6.0
COC(=O)C1=C(C)N(Cc2cccc(C(F)(F)F)c2)C(=NCc2ccc3c(c2)OCO3)NC1c1cccc(F)c1 (centres undefined)	/	65.1*	/	/	58.0*	57.8*	19.6*	67.9*	42.8*
CSc1ccccc1NC(=O)COc1nsnc1N1CCOCC1	-1.4	10.7	-1.0	-19.5	-15.1	/	/	/	/
Cc1ccccc1OCc1n(CC(=O)OC2CC(C)CCC2C(C)C)c2ccccc2[n+]1C (centres undefined)	-0.4	46.6*	0.2	-5.5	31.2	86.5*	23.5*	86.6*	47.7*
O=C(CSC1=NS(=O)(=O)c2ccccc2N1)NCCc1ccccc1	-1.0	88.9*	0.6	-5.6	71.2*	89.2*	7.1	74.9*	5.1
CCCCC(=O)NC(=S)NNC(=O)c1ccc(Cl)cc1Cl	/	106.2*	/	/	49.3*	131.1*	110.1*	79.3*	54.6*

Compound activity: PubChem BioAssay, The Scripps Research Institute Molecular Screening Center
